PubChem BioAssay AID588416 (The Scripps Research Institute Molecular Screening Center, 2011)
Activity calls are given as the source filed them.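 Rule for the calls: active = IC50 at or below 1000 nM; inactive = IC50 above 1000 nM.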

Target: Protein-arginine deiminase type-4 (Homo sapiens) (UniProt Q9UM07)
Assay: PAD4 enzyme inhibition, citrulline production – biochemical, colorimetric substrate assay, assay provider data, 0-50 µM, late-stage follow-up (AID 588416)
Settings: recombinant PAD4, BAEE substrate, citrulline colorimetric absorbance
Outline: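 Test system: Recombinant PAD4 | Input: 0.2 µM PAD4 | Repeats: Duplicate measurements per compound concentration | Read-out: IC50 from dose-response fit | Timing: 15 min + 15 min at 37 °C | Medium: Tris-HCl pH 7.6, CaCl2, DTT | Measured by: Colorimetric citrulline absorbance at 540 nm, diacetyl monoxime–thiosemicarbazide development | Also added: BAEE arginine ester substrate, 10 mM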

Sequence of Protein-arginine deiminase type-4 (Homo sapiens) (Q9UM07 whole entry, looked up): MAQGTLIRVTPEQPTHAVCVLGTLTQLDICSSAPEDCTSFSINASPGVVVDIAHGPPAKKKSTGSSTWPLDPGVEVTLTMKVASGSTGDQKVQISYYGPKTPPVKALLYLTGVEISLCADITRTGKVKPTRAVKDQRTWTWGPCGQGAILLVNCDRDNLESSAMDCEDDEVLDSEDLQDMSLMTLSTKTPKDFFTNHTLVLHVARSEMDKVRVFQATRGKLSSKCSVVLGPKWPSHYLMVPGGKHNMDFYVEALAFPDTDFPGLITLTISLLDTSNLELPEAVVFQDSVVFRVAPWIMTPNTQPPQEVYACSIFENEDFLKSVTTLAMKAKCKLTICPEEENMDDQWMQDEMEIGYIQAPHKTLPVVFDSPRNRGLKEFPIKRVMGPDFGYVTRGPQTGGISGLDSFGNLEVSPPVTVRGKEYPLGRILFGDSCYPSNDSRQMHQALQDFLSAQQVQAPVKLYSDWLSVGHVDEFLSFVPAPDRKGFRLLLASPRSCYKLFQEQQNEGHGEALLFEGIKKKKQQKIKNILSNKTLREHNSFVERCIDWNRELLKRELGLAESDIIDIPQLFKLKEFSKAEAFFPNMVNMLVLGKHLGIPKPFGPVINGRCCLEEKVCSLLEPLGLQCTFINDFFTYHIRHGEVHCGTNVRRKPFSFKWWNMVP

SMILES: O=C1C=C(Br)C(=O)c2ncccc21
- IC50: inactive
